Assay results reported in ChEMBL document CHEMBL1212693, “Dorsomorphin inhibits BMP signals required for embryogenesis and iron metabolism” (Nat Chem Biol, 2008).
The source made the active and inactive calls. The rule behind the calls is not given here.

Columns and labels:
Mus musculus [1] = assay: Inhibition of iron-dextran conjugate-induced Smad-5 phosphorylation in C57BL/6 mouse at 23 ug/g, iv after 1 hr; type: functional, organism-based
Danio rerio [2] = assay: Inhibition of iron-dextran conjugate-induced Smad-5 phosphorylation in zebrafish at 23 ug/g, iv after 1 hr relative to control; type: functional
Danio rerio [3] = species on record: Danio rerio; assay: Inhibition of BMPR1 in zebrafish assessed as embryonic axis dorsalization at 20 uM treated at 2 hrs post-fertilization measured after 36 hrs in presence of 1 ng chordin morpholino
Outline: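 Wild-type zebrafish embryos injected with 1 ng chordin morpholino, then exposed to vehicle or compound (20 µM) at 2 h.p.f. Photographed at 36 h.p.f. to score the intermediate cell mass and ventral tail fin structures.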

Mus musculus [4] = species on record: Mus musculus; assay: Inhibition of BMPR1-mediated MAPK p38 phosphorylation in BMP4-stimulated mouse PASMC treated 30 mins before BMP4 challenge measured after 30 mins by immunoblot analysis
Outline: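 Mouse PASMCs were held 24 h in 0.5% FCS RPMI, preincubated 30 min with a dose range of compound, then stimulated 30 min with BMP4. Phospho-SMAD1/5/8 and phospho-p38 were detected by immunoblot and quantitated by phosphorimager (RLU). IC50 was derived from a Hill plot of phospho-SMAD1/5/8 inhibition.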

Mus musculus [5] = species on record: Mus musculus; assay: Inhibition of BMPR1-mediated MAPK p38 phosphorylation in BMP4-stimulated mouse PASMC at 100 to 200 ng/ml treated 30 mins before BMP4 challenge measured after 30 mins by immunoblot analysis
Outline: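 Mouse PASMCs were serum-reduced 24 h in 0.5% FCS RPMI, pretreated 30 min with noggin or vehicle, then given BMP4 for 30 min. Lysates in SDS buffer were immunoblotted for phospho-SMAD1/5/8 and phospho-MAPK p38, and signals were quantitated by phosphorimager.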

Mus musculus [6] = species on record: Mus musculus; assay: Inhibition of BMPR1-mediated Smad-1 phosphorylation in BMP6-stimulated mouse PASMC at 4 uM treated 30 mins before BMP6 challenge measured after 30 mins by immunoblot analysis
Outline: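 PASMCs (wild-type or BMPR-II–deficient) were kept 24 h in RPMI with 0.5% FCS, preincubated 30 min with compound or vehicle, then stimulated 30 min with recombinant BMP (10 ng ml−1). Extracts in SDS-lysis buffer were immunoblotted for phospho-SMAD1/5/8, with total SMAD1 and α-tubulin as loading controls. Bands were quantitated by phosphorimager.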

Mus musculus [7] = species on record: Mus musculus; assay: Inhibition of ALK2-mediated Smad-1 phosphorylation in BMPR2 deficient mouse PASMC at 10 uM by immunoblot analysis
Outline: (§1)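 BMPR-II–deficient mouse PASMCs (RPMI, 10% FBS) transiently transfected with constitutively active ALK2, ALK3 or ALK6 cDNA, or plasmid-only control. Incubated with or without compound (10 µM). Extracts lysed in SDS buffer, run on SDS-PAGE and immunoblotted for phospho-SMAD1/5/8; quantitated by phosphorimager.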

Mus musculus [8] = species on record: Mus musculus; assay: Inhibition of ALK2-mediated Smad-8 phosphorylation in BMPR2 deficient mouse PASMC at 10 uM by immunoblot analysis; outline: as §1
Mus musculus [9] = species on record: Mus musculus; assay: Inhibition of ALK6-mediated Smad-1 phosphorylation in BMPR2 deficient mouse PASMC at 10 uM by immunoblot analysis; outline: as §1
Mus musculus [10] = species on record: Mus musculus; assay: Inhibition of ALK6-mediated Smad-5 phosphorylation in BMPR2 deficient mouse PASMC at 10 uM by immunoblot analysis; outline: as §1
Mus musculus [11] = species on record: Mus musculus; assay: Inhibition of ALK6-mediated Smad-8 phosphorylation in BMPR2 deficient mouse PASMC at 10 uM by immunoblot analysis; outline: as §1
C2C12 = assay: Inhibition of BMPR1-mediated osteoblast differentiation in BMP4-stimulated mouse C2C12 cells assessed as decrease in alkaline phosphatase level at 4 uM by spectrophotometry; type: cell-based
Outline: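 C2C12 cells were seeded at 2,000 per well in DMEM with 2% FBS and treated in quadruplicate with BMP4 or BMP6 plus compound or vehicle. After 5 d, cells were lysed in TBS with 1% Triton X-100. Lysates were incubated 1 h with p-nitrophenylphosphate and alkaline phosphatase was read as absorbance at 405 nm. Cell count was measured by CyQuant in parallel wells.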

HepG2 = assay: Inhibition of BMPR1-mediated hepcidin mRNA expression in BMP2-stimulated human HepG2 cells at 10 uM treated 30 mins before BMP2 challenge measured after 16 hrs by qRT-PCR analysis; type: cell-based
Danio rerio [12] = species on record: Danio rerio; assay: Inhibition of BMPR1 in zebrafish assessed as penetrance of mild embryonic axis dorsalization at 10 uM treated at 2 to 6 hrs post-fertilization measured at 48 hrs; parameters: scale not given: the % may be the effect or the level left
Outline: (§2)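 Compound added at the stated times and concentrations. Gross morphology scored visually at up to 48 h.p.f. for dorsalization of the embryonic axis.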

Danio rerio [13] = species on record: Danio rerio; assay: Inhibition of BMPR1 in zebrafish assessed as penetrance of moderate embryonic axis dorsalization at 10 uM treated at 2 to 8 hrs post-fertilization measured at 48 hrs; parameters: scale not given: the % may be the effect or the level left; outline: as §2
Danio rerio [14] = species on record: Danio rerio; assay: Inhibition of BMPR1 in zebrafish assessed as severity of embryonic axis dorsalization at 10 uM treated at 4 to 8 hrs post-fertilization measured at 48 hrs; parameters: scale not given: the % may be the effect or the level left
Danio rerio [15] = species on record: Danio rerio; assay: Inhibition of BMPR1 in zebrafish assessed as penetrance of mild embryonic axis dorsalization at 0.2 uM treated at 3 hrs post-fertilization measured at 48 hrs; parameters: scale not given: the % may be the effect or the level left; outline: as §2
Danio rerio [16] = species on record: Danio rerio; assay: Inhibition of BMPR1 in zebrafish assessed as penetrance of moderate embryonic axis dorsalization at 0.2 uM treated at 3 hrs post-fertilization measured at 48 hrs; parameters: scale not given: the % may be the effect or the level left; outline: as §2
Danio rerio [17] = species on record: Danio rerio; assay: Inhibition of BMPR1 in zebrafish assessed as penetrance of moderate embryonic axis dorsalization at 0.5 uM treated at 3 hrs post-fertilization measured at 48 hrs; parameters: scale not given: the % may be the effect or the level left; outline: as §2
Danio rerio [18] = species on record: Danio rerio; assay: Inhibition of BMPR1 in zebrafish assessed as penetrance of moderate embryonic axis dorsalization at 1 uM treated at 3 hrs post-fertilization measured at 48 hrs; parameters: scale not given: the % may be the effect or the level left; outline: as §2
Danio rerio [19] = species on record: Danio rerio; assay: Inhibition of BMPR1 in zebrafish assessed as penetrance of normal embryonic axis dorsalization at 2 uM treated at 3 hrs post-fertilization measured at 48 hrs; parameters: scale not given: the % may be the effect or the level left
Danio rerio [20] = species on record: Danio rerio; assay: Inhibition of BMPR1 in zebrafish assessed as penetrance of mild embryonic axis dorsalization at 5 uM treated at 3 hrs post-fertilization measured at 48 hrs; parameters: scale not given: the % may be the effect or the level left; outline: as §2
Danio rerio [21] = species on record: Danio rerio; assay: Inhibition of BMPR1 in zebrafish assessed as increase in pax2a expression at 10 uM treated at 12 hrs post-fertilization measured at 48 hrs
Danio rerio [22] = species on record: Danio rerio; assay: Inhibition of BMPR1 in zebrafish assessed as penetrance of mild embryonic axis dorsalization at 10 uM treated continuously from 4 hrs post-fertilization measured after 48 hrs; parameters: scale not given: the % may be the effect or the level left; outline: as §2
Danio rerio [23] = species on record: Danio rerio; assay: Inhibition of BMPR1 in zebrafish assessed as severity of embryonic axis dorsalization at 10 uM treated continuously from 2 hrs post-fertilization measured after 48 hrs; parameters: scale not given: the % may be the effect or the level left
Danio rerio [24] = species on record: Danio rerio; assay: Inhibition of BMPR1 in zebrafish assessed as penetrance of normal embryonic axis dorsalization at 10 uM treated continuously from 2 hrs post-fertilization measured after 48 hrs; parameters: scale not given: the % may be the effect or the level left
Danio rerio [25] = species on record: Danio rerio; assay: Inhibition of BMPR1 in zebrafish assessed as penetrance of mild embryonic axis dorsalization at 10 uM treated continuously from 8 hrs post-fertilization measured at 48 hrs; parameters: scale not given: the % may be the effect or the level left; outline: as §2

Structure (SMILES): c1cc(-c2cnn3cc(-c4ccc(OCCN5CCCCC5)cc4)cnc23)ccn1 [DORSOMORPHIN]
- inhibition (Mus musculus [1]): Active
- fold change (FC) (Danio rerio [2]): 3
- inhibition (Danio rerio [3]): Active
- inhibition (Mus musculus [4]): inactive
- inhibition (Mus musculus [5]): Active
- inhibition (Mus musculus [6]): Active
- inhibition (Mus musculus [7]): Active
- inhibition (Mus musculus [8]): Active
- inhibition (Mus musculus [9]): Active
- inhibition (Mus musculus [10]): Active
- inhibition (Mus musculus [11]): Active
- inhibition (C2C12): Active
- inhibition (HepG2): Active
- Activity (Danio rerio [12]): 17%
- Activity (Danio rerio [13]): 0%
- Activity (Danio rerio [14]): 0%
- Activity (Danio rerio [15]): 0%
- Activity (Danio rerio [16]): 0%
- Activity (Danio rerio [17]): 0%
- Activity (Danio rerio [18]): 0%
- Activity (Danio rerio [19]): 100%
- Activity (Danio rerio [20]): 19%
- Activity (Danio rerio [21]): Active
- Activity (Danio rerio [22]): 0%
- Activity (Danio rerio [23]): 100%
- Activity (Danio rerio [24]): 0%
- Activity (Danio rerio [25]): 85%
